Measurements reported in ChEMBL document CHEMBL4390647, “Efficient click chemistry towards novel 1H-1,2,3-triazole-tethered 4H-chromene-d-glucose conjugates: Design, synthesis and evaluation of in vitro antibacterial, MRSA and antifungal activities” (Eur J Med Chem, 2019).
Converted amounts (≈) assume the structure as drawn.

Tests used:
[1] = tested on: Aspergillus flavus; assay: Antifungal activity against Aspergillus flavus ATCC 204304 measured after 72 hrs by agar dilution method; assay type: functional; conditions: ATCC 204304, 72 h
Summary of the method: (§1)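 Agar dilution on Sabouraud dextrose agar, with compounds at […] to 0.78 μM in twofold steps. Fungal suspensions at 10 CFU/mL as printed were applied to the compound-containing plates. Incubation at 35°C; MIC read after 72 h. Three experiments.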

[2] = tested on: Escherichia coli; assay: Antibacterial activity against Escherichia coli ATCC 25922 measured after 18 to 20 hrs by microbroth dilution method; assay type: functional
Summary of the method: (§2)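 Inoculum from a 4–6-h broth adjusted to 0.5 McFarland, final 5 × 10⁵ CFU/mL. Incubation at 35°C for 18–20 h. MIC taken as the lowest concentration giving complete inhibition of visible growth; three experiments.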

[3] = tested on: Saccharomyces cerevisiae; assay: Antifungal activity against Saccharomyces cerevisiae SH 20 after 72 hrs by agar dilution method; assay type: functional; conditions: SH 20, 72 h; summary of the method: as §1
[4] = tested on: Klebsiella pneumoniae; assay: Antibacterial activity against measured after Klebsiella pneumoniae ATCC 4352 measured after 18 to 20 hrs by microbroth dilution method; assay type: functional; summary of the method: as §2
[5] = tested on: Staphylococcus aureus; assay: Antibacterial activity against Staphylococcus aureus MRSA198 clinical isolate-1 measured after 18 to 20 hrs by microbroth dilution method; assay type: functional; conditions: MRSA198 isolate-1
[6] = tested on: Staphylococcus aureus; assay: Antibacterial activity against Staphylococcus aureus ATCC 11632 after 18 to 20 hrs by microbroth dilution method; assay type: functional; summary of the method: as §2
[7] = tested on: Salmonella typhimurium; assay: Antibacterial activity against Salmonella typhimurium ATCC 14028 measured after 18 to 20 hrs by microbroth dilution method; assay type: functional, Salmonella enterica subsp. enterica serovar Typhimurium; conditions: Salmonella enterica; summary of the method: as §2
[8] = tested on: Bacillus subtilis; assay: Antibacterial activity against Bacillus subtilis ATCC 11774 after 18 to 20 hrs by microbroth dilution method; assay type: functional; summary of the method: as §2
[9] = tested on: Candida albicans; assay: Antifungal activity against Candida albicans ATCC 7754 after 72 hrs by agar dilution method; assay type: functional; conditions: ATCC 7754, 72 h; summary of the method: as §1
[10] = tested on: Staphylococcus aureus; assay: Antibacterial activity against Staphylococcus aureus MRSA198 clinical isolate-3 measured after 18 to 20 hrs by microbroth dilution method; assay type: functional; conditions: MRSA198 isolate-3
[11] = Cytotoxicity against mouse RAW264.7 cells assessed as growth inhibition at 50 ug/mL after 120 hrs by MTT assay relative to control; assay type: cell-based; conditions: read-out: GI
Summary of the method: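 RAW 264.7 mouse macrophages were seeded at 25,000 cells/well and left to attach overnight. Compound in DMSO was added from a 200× concentrate, in duplicate wells, to a 50 μg/mL test level; DMSO served as control. Exposure 120 h at 37°C in 5% CO₂. MTT (4 mg/mL in PBS) was added for 4 h, formazan dissolved in DMSO, and absorbance read at 560 nm. Viability expressed as % of untreated cells, mean ± SE of at least three independent experiments.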

[12] = tested on: Staphylococcus epidermidis; assay: Antibacterial activity against Staphylococcus epidermidis ATCC 12228 after 18 to 20 hrs by microbroth dilution method; assay type: functional; summary of the method: as §2
[13] = tested on: Pseudomonas aeruginosa; assay: Antibacterial activity against Pseudomonas aeruginosa […] measured after 18 to 20 hrs by microbroth dilution method; assay type: functional; summary of the method: as §2
[14] = tested on: Aspergillus niger; assay: Antifungal activity against Aspergillus niger ATCC 439 measured after 72 hrs by agar dilution method; assay type: functional; conditions: ATCC 439, 72 h; summary of the method: as §1
[15] = tested on: Staphylococcus aureus; assay: Antibacterial activity against Staphylococcus aureus MRSA198 clinical isolate-2 measured after 18 to 20 hrs by microbroth dilution method; assay type: functional; conditions: MRSA198 isolate-2
[16] = tested on: Aspergillus niger; assay: Antifungal activity against Aspergillus niger NCIM1196 by standard agar method; assay type: functional
[17] = tested on: Candida albicans; assay: Antifungal activity against Candida albicans NCIM3471 by standard agar method; assay type: functional

SMILES	MIC [1] [µM]	MIC [2] [µM]	MIC [3] [µM]	MIC [4] [µM]	MIC [5] [µM]	MIC [6] [µM]	MIC [7] [µM]	MIC [8] [µM]	MIC [9] [µM]	MIC [10] [µM]	inhibition at 120 h, 50 ug/mL [11] [%]	MIC [12] [µM]	MIC [13] [µM]	MIC [14] [µM]	MIC [15] [µM]	MIC [16] [µg/mL]	MIC [17] [µg/mL]
COc1cccc(C2C(C#N)=C(N)Oc3cc(OCc4cn([C@@H]5O[C@H](COC(C)=O)[C@@H](OC(C)=O)[C@H](OC(C)=O)[C@H]5OC(C)=O)nn4)ccc32)c1OC (stereo partly specified)	25 (≈ 18.4 µg/mL)	200 (≈ 147 µg/mL)	200 (≈ 147 µg/mL)	25 (≈ 18.4 µg/mL)	12.5 (≈ 9.2 µg/mL)	12.5 (≈ 9.2 µg/mL)	12.5 (≈ 9.2 µg/mL)	12.5 (≈ 9.2 µg/mL)	100 (≈ 73.6 µg/mL)	12.5 (≈ 9.2 µg/mL)	31.1	25 (≈ 18.4 µg/mL)	12.5 (≈ 9.2 µg/mL)	25 (≈ 18.4 µg/mL)	12.5 (≈ 9.2 µg/mL)		
CC(=O)OC[C@H]1O[C@@H](n2cc(COc3ccc4c(c3)OC(N)=C(C#N)C4c3ccc(Br)cc3)nn2)[C@H](OC(C)=O)[C@@H](OC(C)=O)[C@@H]1OC(C)=O (stereo partly specified)	200 (≈ 151 µg/mL)	100 (≈ 75.5 µg/mL)	1.56 (≈ 1.18 µg/mL)	200 (≈ 151 µg/mL)	12.5 (≈ 9.43 µg/mL)	25 (≈ 18.9 µg/mL)	200 (≈ 151 µg/mL)	200 (≈ 151 µg/mL)	3.12 (≈ 2.35 µg/mL)	12.5 (≈ 9.43 µg/mL)	25.3	100 (≈ 75.5 µg/mL)	25 (≈ 18.9 µg/mL)	3.12 (≈ 2.35 µg/mL)	12.5 (≈ 9.43 µg/mL)		
CC(=O)OC[C@H]1O[C@@H](n2cc(COc3ccc4c(c3)OC(N)=C(C#N)C4c3cccc(Cl)c3Cl)nn2)[C@H](OC(C)=O)[C@@H](OC(C)=O)[C@@H]1OC(C)=O (stereo partly specified)	200 (≈ 149 µg/mL)	200 (≈ 149 µg/mL)			200 (≈ 149 µg/mL)	50 (≈ 37.2 µg/mL)	50 (≈ 37.2 µg/mL)	25 (≈ 18.6 µg/mL)	25 (≈ 18.6 µg/mL)	100 (≈ 74.5 µg/mL)	23.8	200 (≈ 149 µg/mL)	6.25 (≈ 4.65 µg/mL)	200 (≈ 149 µg/mL)	200 (≈ 149 µg/mL)		
CC(=O)OC[C@H]1O[C@@H](n2cc(COc3ccc4c(c3)OC(N)=C(C#N)C4c3cccc([N+](=O)[O-])c3)nn2)[C@H](OC(C)=O)[C@@H](OC(C)=O)[C@@H]1OC(C)=O (stereo partly specified)	50 (≈ 36 µg/mL)	50 (≈ 36 µg/mL)	6.25 (≈ 4.5 µg/mL)		1.56 (≈ 1.12 µg/mL)	3.12 (≈ 2.25 µg/mL)	400 (≈ 288 µg/mL)	50 (≈ 36 µg/mL)	200 (≈ 144 µg/mL)	3.12 (≈ 2.25 µg/mL)	15.6	400 (≈ 288 µg/mL)	12.5 (≈ 9.01 µg/mL)	12.5 (≈ 9.01 µg/mL)	6.25 (≈ 4.5 µg/mL)		
CCOC(=O)c1cc2ccc(OCc3cn(Cc4ccc(F)cc4)nn3)cc2oc1=O																25 (≈ 59 µM)	12.5 (≈ 29.5 µM)
OC(Cn1cncn1)(Cn1cncn1)c1ccc(F)cc1F [FLUCONAZOLE]	0.78 (≈ 0.239 µg/mL)		0.78 (≈ 0.239 µg/mL)						0.78 (≈ 0.239 µg/mL)					1.56 (≈ 0.478 µg/mL)		12.5 (≈ 40.8 µM)	12.5 (≈ 40.8 µM)
CC(=O)OC[C@H]1O[C@@H](n2cc(COc3ccc4c(c3)OC(N)=C(C#N)C4c3ccc(C)cc3)nn2)[C@H](OC(C)=O)[C@@H](OC(C)=O)[C@@H]1OC(C)=O (stereo partly specified)	3.12 (≈ 2.15 µg/mL)	12.5 (≈ 8.62 µg/mL)	3.12 (≈ 2.15 µg/mL)	400 (≈ 276 µg/mL)		400 (≈ 276 µg/mL)	200 (≈ 138 µg/mL)	50 (≈ 34.5 µg/mL)	400 (≈ 276 µg/mL)	400 (≈ 276 µg/mL)	19.6	400 (≈ 276 µg/mL)	400 (≈ 276 µg/mL)	100 (≈ 69 µg/mL)			
COc1cccc(C2C(C#N)=C(N)Oc3cc(OCc4cn([C@@H]5O[C@H](COC(C)=O)[C@@H](OC(C)=O)[C@H](OC(C)=O)[C@H]5OC(C)=O)nn4)ccc32)c1 (stereo partly specified)	1.56 (≈ 1.1 µg/mL)	200 (≈ 141 µg/mL)	25 (≈ 17.6 µg/mL)	6.25 (≈ 4.41 µg/mL)		400 (≈ 282 µg/mL)	100 (≈ 70.6 µg/mL)	200 (≈ 141 µg/mL)	400 (≈ 282 µg/mL)	400 (≈ 282 µg/mL)	25.1	100 (≈ 70.6 µg/mL)	400 (≈ 282 µg/mL)	400 (≈ 282 µg/mL)			
CC(=O)OC[C@H]1O[C@@H](n2cc(COc3ccc4c(c3)OC(N)=C(C#N)C4c3ccc(Cl)cc3)nn2)[C@H](OC(C)=O)[C@@H](OC(C)=O)[C@@H]1OC(C)=O (stereo partly specified)	25 (≈ 17.8 µg/mL)	1.56 (≈ 1.11 µg/mL)	1.56 (≈ 1.11 µg/mL)	12.5 (≈ 8.88 µg/mL)	200 (≈ 142 µg/mL)	50 (≈ 35.5 µg/mL)	12.5 (≈ 8.88 µg/mL)	400 (≈ 284 µg/mL)	6.25 (≈ 4.44 µg/mL)	100 (≈ 71 µg/mL)	25.1	200 (≈ 142 µg/mL)	3.12 (≈ 2.22 µg/mL)	50 (≈ 35.5 µg/mL)	200 (≈ 142 µg/mL)		
